Each structure is given as a SMILES string.

This series is described as follows: Toxicity liver stage against HepG2, at 10uM. Type of series: cell-based. Particulars: human, HepG2-A16-CD81EGFP cells; read-out: INHIBITION
Also on record: test concentration 10 uM, cell line HepG2-A16-CD81EGFP. The method in brief:
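Uninfected HepG2-A16-CD81EGFP cells, 3 × 10^3 per well, 1536-well, plated on prespotted compound at 10 μM final, parasite-free screening media added to match infected plates; puromycin 10 μM positive, DMSO 0.5% negative; run in parallel with 48 h PbLuc assay at 37 °C, 5% CO2; viability by CellTiter-Glo luminescence, normalized to controls.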
On to `CC[C@H]1CN(S(=O)(=O)c2ccc(OC)cc2)CC[C@H]1CC(=O)O`, for which the cytotoxicity at 10 µM amounted to 7.28%.
Regarding `Oc1cccc(-c2cc(CC3(N(CC4CC4)CC4CC4)COC3)no2)c1`, the cytotoxicity at 10 µM was determined as 6.15%.
Consider `COc1ccc(OC)c(Sc2ncccc2C(=O)NCC2CC2)c1`, for which the cytotoxicity at 10 µM worked out at 20.7%.
Regarding `CC(C)(Oc1ccc(C(N)=O)cc1)C(=O)N(CCC#N)C1CC1`, the cytotoxicity at 10 µM came to 1.58%.
As for `COc1ccc(CC(=O)Nc2ccc3ncn(C)c(=O)c3c2)cc1`, the cytotoxicity at 10 µM was 1.29%.
As to `COCCc1noc(C2CCN(S(=O)(=O)c3cccs3)CC2)n1`, the cytotoxicity at 10 µM worked out at 7.51%.
On to `Cn1cnnc1S(=O)(=O)C1CCN(C(=O)c2ccsc2)CC1`, for which the cytotoxicity at 10 µM was 6.81%.
Consider `Cc1ccsc1C(=O)N1CC2CC1(C(=O)NCC1CC1)C2`, for which the cytotoxicity at 10 µM is -4.78%.
As to `NC(=O)N1C[C@@H]2CN(C(=O)c3ccco3)C[C@@H]2C1`, the cytotoxicity at 10 µM is -2.54%.
As for `CCCN1CCC2(C1)c1ccccc1S(=O)(=O)N2Cc1ccc(F)cc1` (configuration not stated), the cytotoxicity at 10 µM was found to be 18.3%.
For `Cc1cccc(C(=O)N2CCC3(CC2)CC(c2ccccc2)C(=O)N3)c1` (configuration not stated), the cytotoxicity at 10 µM was 17.8%.
`Cc1nc(CO[C@@H]2CN(Cc3ccc(F)cc3)[C@@H]3COC[C@@H]32)cs1`: the cytotoxicity at 10 µM is 5.42%.
With `COC[C@@]12CCO[C@@H]1CCN(C(=O)CCc1ccccc1Cl)C2`, the cytotoxicity at 10 µM came out at 7.69%.
Consider `CS(=O)(=O)NC[C@]12COC[C@H]1CN(C(=O)c1cnccn1)C2`, for which the cytotoxicity at 10 µM stood at 6.3%.
With `CN(Cc1cn2c(n1)CN(C(=O)c1cccn1C)CC2)Cc1ccco1` the figure was 2.75%; with `CC(C)=CCC/C(C)=C/CC(C)(C)CNCc1ccco1`, -23.7%; with `CN(C)c1ncc(-c2cc(C(=O)O)n(CC3CC3)c2)cn1`, -9.23%.
Regarding `Cn1cc(CN2CC3(CCN(C(=O)c4cscn4)C3)C2)cn1`, the cytotoxicity at 10 µM is -11.9%.
As for `Nc1nnnn1NCc1cccc2ccccc12`, the cytotoxicity at 10 µM worked out at 10.4%.
With `Cc1cccc2c1cnn2CCC(=O)NCc1csc(C2CC2)n1` the figure was 4.22%; with `COCC(=O)N1CCCC(C)(c2nncn2C)C1` (configuration not stated), 4.08%.
As for `Nc1nc2nc(C3CCN(C(=O)c4cscn4)C3)ccc2s1` (configuration not stated), the cytotoxicity at 10 µM is -5.72%.
For the compound `CNc1cc(CNC(=O)c2ccccc2OC)nc(-c2ccncc2)n1`, the cytotoxicity at 10 µM was -13.7%.
`CC1CCCCN1c1nc2c(c(=O)[nH]1)CCN(Cc1ccccc1O)C2` (configuration not stated): the cytotoxicity at 10 µM was -1.97%.
On to `CNc1cncc(C2CCCN2C(=O)Cn2c(=O)oc3ccccc32)n1` (configuration not stated), for which the cytotoxicity at 10 µM is -6.14%.
As to `CC(C)NC(=O)CN(C)C(=O)c1c(Br)c2ccccc2n1C`, the cytotoxicity at 10 µM came out at 4.61%.
Turning to `CN(C)CC1CCCCN1C(=O)c1ccc(N2CCOCC2)cc1` (configuration not stated), the cytotoxicity at 10 µM was -0.0679%.
As to `CCN(C)S(=O)(=O)NCC(O)c1c(Cl)cccc1Cl` (configuration not stated), the cytotoxicity at 10 µM was determined as 8.17%.
As to `Cc1ccc(Br)cc1S(=O)(=O)NCCc1nnc[nH]1`, the cytotoxicity at 10 µM was -5.89%.
Consider `COC(=O)C(C)Sc1nnnn1C1CCOCC1` (configuration not stated), for which the cytotoxicity at 10 µM is -10.5%.
`COc1ccc(C(=O)NC2CC2)c(OC)c1`: the cytotoxicity at 10 µM was -3.51%.
With `CCCC(NC(=O)c1cncc(C)c1)c1nnn[nH]1` (configuration not stated) the figure was -15.5%.
As to `CN1CCN(C(=O)c2cnsn2)c2ccc(F)cc21`, the cytotoxicity at 10 µM was found to be 3.47%.
On to `CCC(=O)N(CCN(C)C)Cc1ccc(F)c(F)c1`, for which the cytotoxicity at 10 µM is -4.38%.
With `O=C(CCS(=O)(=O)C1CCCC1)NCCc1ccc2c(c1)OCCO2` the figure was -1.29%; with `CC(Cn1cncn1)NC(=O)NCc1csc(N(C)C)n1` (configuration not stated), 8.42%; with `CNS(=O)(=O)c1cccc(C(C)NCc2nccn2C(C)C)c1` (configuration not stated), -12.6%.
On to `CC(=O)c1cccc(OCCCC(=O)N(C)Cc2cccc(O)c2)c1`, for which the cytotoxicity at 10 µM is -4.58%.
In the case of `c1c(CN2CCOCC2)nc2n1CCN(CC1CC1)C2`, the cytotoxicity at 10 µM worked out at 2.73%.
With `COCCn1cc2c(n1)C(CNC(=O)c1cc(C)[nH]c1C)OCC2` (configuration not stated) the figure was 8.81%; with `CCN(C(=O)c1nc2c(s1)CCCN2C)C(C)C`, 4.37%; with `Cc1cc2nc(C(=O)NCc3cccnc3N(C)C)cc(C)n2n1`, -5.54%.
`Cc1nc(NC(=O)N2CCCC(C(C)(C)O)C2)nn1C` (configuration not stated): the cytotoxicity at 10 µM is 13.5%.
For `CNc1nc(N2CCN(C)C(CCO)C2)nc2c1CCC2` (configuration not stated), the cytotoxicity at 10 µM came out at 2.66%.
`CN1CCC(C(=O)NCCC2CN(c3cnn(C)c(=O)c3)CCO2)CC1` (configuration not stated): the cytotoxicity at 10 µM is 5.75%.
Consider `O=S1(=O)C[C@@H]2[C@H](C1)N(Cc1cccc(O)c1)CCN2CC1CC1`, for which the cytotoxicity at 10 µM was 1.79%.
With `CCn1c(C)nnc1SCCNC(=O)c1cnc(C(C)(C)C)nc1O` the figure was -6.14%; with `Cc1nnc(CN(C)C2CCN(c3cccc(-c4cscn4)c3)CC2)o1`, -7.3%.
In the case of `Cc1ccn(CC(=O)N2CC[C@@H](c3ccc4ccccc4c3)[C@H](O)C2)n1`, the cytotoxicity at 10 µM was found to be 5.02%.
With `c1ccc(Cn2cc(CNc3ncnc4c3CCNCC4)cn2)cc1` the figure was 1.99%.
With `CCN1CCc2[nH]cnc2C12CCN(Cc1ccc3nsnc3c1)CC2` the figure was 3.72%; with `O=C(CCc1cc(O)no1)N1CCCC(OCc2cccnc2)C1` (configuration not stated), -12.7%; with `O=C(C1CCC1)N1CCN(C(=O)c2cnccn2)[C@H]2CS(=O)(=O)C[C@H]21`, -10.8%.
For the compound `CC(C)(C)c1ncc2c(n1)CN(C(=O)c1ccc(-c3nc[nH]n3)cc1)C2`, the cytotoxicity at 10 µM is -16.8%.
In the case of `Cc1ccc(OC2(C(=O)O)CCN(C(=O)c3nc(C)oc3C)CC2)cn1`, the cytotoxicity at 10 µM is -9.41%.
In the case of `CCC(NC(=O)C1CCN(S(C)(=O)=O)CC1)c1ccc(OC)c(C)c1` (configuration not stated), the cytotoxicity at 10 µM is -10%.
As to `N#Cc1cc2c(nc1O)CCCCC2`, the cytotoxicity at 10 µM was -6.88%.
Consider `COCCN1CCC(NCc2ccc(Cl)cc2)C1` (configuration not stated), for which the cytotoxicity at 10 µM was -5.56%.
`CCc1nnc2n1CCN(Cc1cc(Cl)c3c(c1)OCCCO3)C2`: the cytotoxicity at 10 µM is -5.83%.
As for `NC(=O)C1CCN(C(=O)c2ccn(-c3cccc(F)c3)n2)C1` (configuration not stated), the cytotoxicity at 10 µM is -3.05%.
`COc1ccc(C(CNC(=O)NCc2csc(C)n2)N(C)C)cc1` (configuration not stated): the cytotoxicity at 10 µM is -5.59%.
As to `Cc1cc(C)c(CNC(=O)NCC2COCCO2)c(=O)[nH]1` (configuration not stated), the cytotoxicity at 10 µM is -3.81%.
With `Cc1cnn(CCC(=O)N2CCN(c3nccs3)CC2)c1`, the cytotoxicity at 10 µM is -8.03%.
Regarding `c1ccc(Cc2nc(CN3CCCC3Cn3cncn3)cs2)cc1` (configuration not stated), the cytotoxicity at 10 µM is -2.54%.
For the compound `Cc1cc(C(=O)N2CCCC2c2c(C)nn(C)c2C)no1` (configuration not stated), the cytotoxicity at 10 µM was -2.57%.
As to `CCc1ocnc1C(=O)N1CCOC(c2nc(C)n[nH]2)C1` (configuration not stated), the cytotoxicity at 10 µM is -12%.
For `CCN1CCC(NC(=O)CN2CC(n3nc(C)cc3C)C2)CC1`, the cytotoxicity at 10 µM was -4.44%.
For `CC(C)Cc1nc(CN2CCN(CC(O)c3ccccc3)CC2)no1` (configuration not stated), the cytotoxicity at 10 µM was -14.4%.
With `CCc1n[nH]c(C2CN(C(=O)c3ccnc(C)n3)CCO2)n1` (configuration not stated) the figure was -7.06%.
`Cc1nn(C)c(N(C)C)c1CNC(C)COc1ccccc1F` (configuration not stated): the cytotoxicity at 10 µM is -14.1%.
Take `Cc1nn(C)c(C)c1C1CCCN1Cc1nc(N)c2ccccc2n1` (configuration not stated): the cytotoxicity at 10 µM was -16%.
With `CC(C)(C)C(=O)NCCC(=O)NCCc1ccn(-c2ccccc2)n1` the figure was -8.89%; with `CCc1nc(C2CCCN(C(=O)c3ccc(Cl)cc3)C2)no1` (configuration not stated), 5.71%.
Take `CCc1nc(CNCC2CCCN2c2cccnn2)no1` (configuration not stated): the cytotoxicity at 10 µM is -12.6%.
Turning to `O=C(COc1cccnc1)N1CCCC(n2cccn2)C1` (configuration not stated), the cytotoxicity at 10 µM was -1.92%.
Take `Cc1nc(C)n(C2CCCN(C(=O)c3nc(C)n4ccccc34)C2)n1` (configuration not stated): the cytotoxicity at 10 µM is -10.9%.
With `CC(C)c1nc(CN2CCC(CO)CC2)cs1` the figure was -20.1%; with `O=C(Nc1cc(F)ccc1OCC1CCCO1)c1ccoc1` (configuration not stated), 4.43%; with `COCCn1cc(C(=O)N2CCCC(n3cncn3)C2)ccc1=O` (configuration not stated), -2.38%.
For the compound `Cc1cc(CN(C)C(=O)NCC2CCS(=O)(=O)C2)no1` (configuration not stated), the cytotoxicity at 10 µM was -0.874%.
For the compound `O=C(NCCc1ccsc1)Nc1cccnc1N1CCCC1`, the cytotoxicity at 10 µM was -6.78%.
For `CCn1ccnc1CN1CCC(N(C)Cc2ncc(C)o2)C1` (configuration not stated), the cytotoxicity at 10 µM was -7.48%.
On to `CN(C)CC1CN(Cc2nnc(-c3ccccc3Cl)o2)CCO1` (configuration not stated), for which the cytotoxicity at 10 µM was 1.56%.
With `CCOCCN1CCn2c(C)nnc2C1` the figure was 3.34%.
Consider `CN1CCC/C1=N\S(=O)(=O)c1ccc(NC(=O)c2cccs2)cc1`, for which the cytotoxicity at 10 µM is -3.34%.
As to `CCc1n[nH]c(C2CN(CCc3ccncc3)CCO2)n1` (configuration not stated), the cytotoxicity at 10 µM turned out to be 2.17%.
With `Cc1cc(C)n(C2CCCN(C(=O)c3ccc(NC4CC4)nc3)C2)n1` (configuration not stated) the figure was 5.25%; with `COc1ccc(F)cc1-c1ccccc1CC1CNCCNC1=O` (configuration not stated), 3.48%; with `Cn1ccc(C(=O)NC2CCC23CCN(Cc2cccnc2)CC3)c1` (configuration not stated), -12.1%.
`Cc1ccc(CN2CCc3onc(C(=O)N4CCCC4)c3C2)o1`: the cytotoxicity at 10 µM is 6.28%.
As for `C[C@H]1C(=O)NC[C@H]2CN(Cc3cccc(F)c3)C[C@H]21`, the cytotoxicity at 10 µM worked out at 0.964%.
Regarding `COC[C@@]12CCO[C@@H]1CCN(Cc1ccccc1F)C2`, the cytotoxicity at 10 µM was -12.9%.
Turning to `COCC1COCCC12CCN(Cc1cccs1)CC2` (configuration not stated), the cytotoxicity at 10 µM was determined as 6.13%.
Take `N#Cc1cccc(CN2CC[C@@H]3CO[C@@H](CN4CCCC4)[C@@H]3C2)c1`: the cytotoxicity at 10 µM is -0.159%.
For `Cc1noc(C)c1CN1CCN(CCN(C)C)c2ncccc2C1`, the cytotoxicity at 10 µM was found to be 7.83%.
For `COCCN1CCCC12CCN(c1ncccn1)CC2`, the cytotoxicity at 10 µM is 11.4%.
As for `Cc1cccc(-n2cc3nc(N4CCC(C)CC4)[nH]cc-3c2=O)c1`, the cytotoxicity at 10 µM came to 0.738%.

These data come from ChEMBL document CHEMBL4513216, “Probing the Open Global Health Chemical Diversity Library for Multistage-Active Starting Points for Next-Generation Antimalarials” (ACS Infect Dis, 2020).
